{"source": "paper PMC2765218", "about": "(Nature biotechnology, 2009)", "test_system": "mutant HTT", "format": "cell-based, human", "settings": "GM04281 cells", "how_it_was_run": "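GM04281 fibroblasts (heterozygous for mutant HTT) were grown in MEM with 10% heat-inactivated FBS and plated 2 days before treatment. PNA-peptide conjugate stocks were heated 65 °C for 5 min, then added in OptiMEM; medium was replaced after 24 h and cells were harvested about 4 days later. BCA-normalised lysates ran on 5% Tris-acetate SDS-PAGE (ice bath) to separate wild-type and mutant HTT. Anti-HTT immunoblot with β-actin loading control; densitometry gave % inhibition versus control from triplicate experiments. Dose-response fit: y=100(1−x^m/(n^m+x^m)).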", "data": [{"substance": "K-GGCGGCTGTTGCTGCTGCT-K8 [3J/HTT]", "values": [{"measurement": "selectivity (wild-type IC50/mutant IC50), HTT", "result": 5, "unit": "fold"}]}]}
